Assay outcomes as filed in PubChem BioAssay.
Shown are actives, neighbours in structure and some others; about 1.6% of the full set was active somewhere.
PKD1 kinase inh – inhibitors of human PKD1 kinase, biochemical, fluorescence polarization; Serine/threonine-protein kinase D1 (Homo sapiens), Q15139; PKD1 kinase fluorescence polarization assay; inhibition, % (no concentration beside the values); 200,000 tested, 0.056% active; AID 797, 2007; in the data active = inhibition above about 50%
ABCB1 block – ABCB1 efflux pump inhibitors, primary screen, cell-based, multiplex, flow cytometry, ABCG2 counter-screen | 190,000 tested, 0.067% active | CCRF-Adr cells, JC-1 efflux | AID 1326, 2008 | inhibition, % at 6.6 µM; in the data active = inhibition above about 40%;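 note: 0% = vehicle and 100% = reference inhibitor; higher value means more JC-1 retained so stronger ABCB1 efflux block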
p47phox inh – p47phox/p22phox peptide binding inhibitors, primary screen, biochemical, uHTS, NADPH oxidase regulatory subunit. fluorescence polarization, 2 h. inhibition, % at 24.7 µM. 220,000 tested, 0.53% active. AID 1274, 2008;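 active = inhibition above about 30%, limit read from the data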;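 note: 0% = p47phox with labelled peptide and 100% = labelled peptide alone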
ABCG2 block – ABCG2 efflux pump inhibitors, primary screen, multiplex with ABCB1, IgMXP3 cells, flow cytometry; Broad substrate specificity ATP-binding cassette transporter ABCG2 (Homo sapiens), Q9UNQ0; JC-1 efflux; inhibition, % at 6.6 µM; 190,000 tested, 0.1% active;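 active = inhibition above 80%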;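 note: 0% = DMSO and 100% = nicardipine control wells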
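Read-out basis: Efflux inhibition in percent versus controls | Test system: ABCG2 IgMXP3 and barcoded ABCB1 CCRF-Adr cell mix | Quantity: 3 million cells/mL in well | Schedule: 10 min at 25 °C | Control set: Nicardipine as high control, DMSO as low control | Reagent: JC-1 as fluorescent efflux pump substrate | Signal: Flow cytometry of retained JC-1 fluorescence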
PHOSPHO1 block – PubChem AID 1565; inhibition, % at 13.3 µM; Phosphoethanolamine/phosphocholine phosphatase (Homo sapiens), Q8TCT1; recombinant PHOSPHO1, absorbance phosphatase assay; 290,000 tested, 1.1% active; in the data active = inhibition above about 60%
Target sequence (Q8TCT1 whole entry, looked up): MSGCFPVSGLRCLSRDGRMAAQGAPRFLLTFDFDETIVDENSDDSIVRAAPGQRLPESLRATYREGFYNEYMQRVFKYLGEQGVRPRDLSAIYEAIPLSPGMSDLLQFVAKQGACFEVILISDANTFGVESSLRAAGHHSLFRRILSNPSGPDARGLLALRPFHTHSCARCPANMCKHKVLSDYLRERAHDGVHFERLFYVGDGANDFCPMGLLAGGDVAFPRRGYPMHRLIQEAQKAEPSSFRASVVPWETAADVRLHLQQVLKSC
HSV augment – enhancers of HSV replication in host cells, fold increase, host cell viability; HSV replication augmentation in cells; maximum fold increase; 220,000 tested, 0.005% active; AID 1956, 2009; in the data active = maximum fold increase above about 1.5; inconclusive = no clear call, values can overlap the other calls; tested in PC3 cells
An asterisk follows results filed as active; i = inactive; ? = inconclusive; nt = no result given.

SMILES | PKD1 kinase inh | ABCB1 block | p47phox inh | ABCG2 block | PHOSPHO1 block | HSV augment
CN(C)/C=C1\SC(=S)N(N2C(=O)C3C4C=CC(C4)C3C2=O)C1=O (stereo not drawn) | -6 | 0 | -94 | 0 | 32 | i
Cc1ccc(/C=C/C(=O)Nc2ccc(S(=O)(=O)Nc3ncccn3)cc2)cc1 | 7 | -1 | -3 | -3 | 32 | i
C=CCn1c(-c2c[nH]c3ccccc23)n[nH]c1=S | 0 | 1 | -3 | 3 | 101* | i
Cn1c(SCc2nc3ccccc3c(=O)[nH]2)nc2ccccc21 | -5 | 0 | -21 | 2 | 5 | i
CCCCn1c2c(c(=N)c3c1CCC3)CCC2 | 1 | 0 | 0 | 1 | 95* | i
COc1ccc(OCc2nn3c(Cn4cnc5ccccc54)nnc3s2)cc1 | -20 | 0 | -6 | -3 | 81* | i
COc1cccc(C(c2sc3nc(C)nn3c2O)N2CCc3ccccc3C2)c1 (stereo not drawn) | 3 | 0 | 12 | 0 | 74* | i
CCC1CCC2(CC1)NNC(=S)NN2 | -4 | 0 | -6 | 0 | 97* | i
COc1ccc2[nH]c3c(=O)n(CCCCC(=O)NCCN4CCCC4)c(=S)[nH]c3c2c1 | -6 | 0 | -5 | 1 | 102* | i
CN(C)C(=O)C(NC(=O)c1ccccc1)=C(Cl)Cl | -1 | 1 | -8 | 5 | 5 | i
Cc1ccc(Cl)cc1NC(=O)Nc1cccs1 | -6 | 0 | -10 | 2 | -19 | i
CC(C)c1ccc(CNn2cnnc2)cc1 | nt | nt | nt | nt | 3 | nt
CCOc1ccc(-c2nc(CN3CCCCC3CCn3cccn3)c(C)o2)cc1 (stereo not drawn) | nt | nt | -7 | nt | 22 | i
C#CCN1C(=O)S/C(=C/C=C/c2ccc(N(C)C)cc2)C1=O | -16 | 3 | 44* | 11 | -13 | ?
O=C(c1ccco1)N1N=C(c2cccs2)CC1c1ccc(F)cc1 (stereo not drawn) | -1 | 1 | -6 | 3 | 18 | i
c1ccc2c(c1)OCC(c1nnc3sc(-c4cnccn4)nn13)O2 (stereo not drawn) | 2 | 0 | -14 | -1 | 58 | i
CN(C)c1ccc(NC(=O)c2cccc(N3C(=O)CCC3=O)c2)cc1 | -12 | 1 | -3 | 3 | 66* | i
CC(=O)NCCCc1nc2ccccc2n1Cc1cc(C)ccc1C | 1 | 1 | -5 | 2 | 64* | i
COc1ccccc1Oc1ncnc2sccc12 | -3 | 1 | -4 | 3 | 61* | i
CC(C)n1c(=S)[nH]c2ccccc21 | 4 | 1 | -3 | 3 | 84* | i
COCC(C)n1c(C)cc(C(=O)CSc2nnc(Nc3ccccc3F)s2)c1C (stereo not drawn) | -4 | -2 | -11 | -1 | 80* | i
C[n+]1ccc(/C=C/c2cccs2)cc1 | nt | nt | 3 | nt | 74* | i
CCCCNC(=O)c1cc2n(n1)C(C(F)(F)F)CC(c1ccccc1)N2 (stereo not drawn) | 3 | 1 | 57* | 4 | -37 | i
N#Cc1c(NC(NC(=O)c2ccco2)C(=O)c2ccccc2)sc2c1CCCC2 (stereo not drawn) | -1 | 0 | -18 | 1 | 17 | i
CCC(=O)N=c1ccn(C2=Nc3ccccc3NC2=C(C#N)C#N)cc1 | nt | nt | -5 | nt | 45 | i
SMILES | PKD1 kinase inh | ABCB1 block | p47phox inh | ABCG2 block | PHOSPHO1 block | HSV augment
Cc1cc(C)nc(Sc2nc(Cl)nc(N(c3ccccc3)c3ccccc3)n2)n1 | 3 | 3 | -2 | 17 | 83* | i
CCSc1nc2sc3c(c2c(=O)n1C1CCCCC1)CCN(C)C3 | nt | nt | nt | nt | 60* | nt
CCOc1ccc(NC(=O)c2c(NC(=O)CNCCN3CCOCC3)sc3c2CCC3)cc1 | nt | nt | nt | nt | 43 | nt
COc1ccccc1CCNC(=O)c1cc(-c2ccccn2)nc2ccc(Br)cc12 | -3 | 0 | -18 | 4 | 46 | i
Cc1ccc(C(=O)N[C@H](C(=O)OCc2cc(=O)oc3cc(C)ccc23)C(C)C)cc1 | -9 | -1 | 1 | -5 | 7 | i
Cn1c(NN)nc2sc3c(c2c1=O)CC(C)(C)OC3 | 7 | 0 | 10 | 1 | -26 | i
CC1(C)Cc2c(cnn2-c2ccc(F)cc2)C(NC(=O)CCC(F)(F)F)C1 (stereo not drawn) | nt | nt | nt | nt | 8 | nt
